Published values from different studies.
Lines come from different studies, so protocols differ.
Target: Ephrin type-A receptor 4 (EPHA4, Homo sapiens, UniProt P54764)

Compound | observed | method | tested at | remaining binding [%]
O=C(Nc1c[nH]nc1C(=O)NC1CCNCC1)c1cc(F)cc(F)c1 | binding | competition with immobilised ligand | 1 µM | 100
CC(=O)Nc1c(C(C)=O)c(=O)n(C)c2nc(-c3ccc(Cl)cc3Cl)c(-c3ccc(Cl)cc3)cc12 | cell-free assay | competition with immobilised ligand | 1 µM | 96
CCN1CCN(Cc2ccc(C(=O)Nc3ccc(C)c(Oc4ccc5c(c4)CC(=O)N5)c3)cc2C(F)(F)F)CC1 | binding | competition with immobilised ligand | 1 µM | 100
O=C(Nc1ccc(Oc2ccc(F)cc2)cc1)N1CCc2ncccc2[C@H]1c1ccc(F)cc1 | cell-free assay | competition with immobilised ligand | 1 µM | 100
COc1cnc(Nc2cccc(S(N)(=O)=O)c2)nc1N1CCN(c2ccccc2)CC1 | binding | competition with immobilised ligand | 1 µM | 97
O=C(NCc1ncc(C(F)(F)F)cc1Cl)c1ccc2c(c1)C1(CCS(=O)(=O)CC1)[C@H](C1CC1)N2S(=O)(=O)c1ccc(F)cc1 | cell-free assay | competition with immobilised ligand | 1 µM | 100
CN(c1nccc(-c2cnn3ncccc23)n1)C1CC1 | binding | – | 1 µM | 100
O=C1NC(c2ccccn2)Sc2ccccc21 (stereo not shown) | cell-free assay | competition with immobilised ligand | 1 µM | 89
COc1cnc(Nc2cccc(S(N)(=O)=O)c2)nc1N1CCN(c2ccccc2)C(=O)C1 | binding | competition with immobilised ligand | 1 µM | 100
N[C@H]1CCN(c2nccc(-c3cnn4ncccc34)n2)C1 | binding | – | 1 µM | 100
NS(=O)(=O)c1cc(NC(=O)Cc2ccccc2)ccc1Oc1cccc(Cl)c1 | cell-free assay | competition with immobilised ligand | 1 µM | 97
O=C(c1ccc(Nc2nccc(-c3cc4ccccc4s3)n2)cc1)N1CCC(N2CCCC2)CC1 | binding | competition with immobilised ligand | 1 µM | 91
C[C@H]1CCN(c2nccc(-c3cnn4ncccc34)n2)C1 | binding | – | 1 µM | 86
c1cncc(-c2cccc(Nc3nccc(NC4CCCCC4)n3)c2)c1 | binding | competition with immobilised ligand | 10 µM | 100
CN(C)c1nccc(-c2cnc3ncccn23)n1 | binding | – | 1 µM | 100
COc1ncc2cc3ccccc3nc2c1C#N | cell-free assay | competition with immobilised ligand | 5 µM | 100
CNC(=O)c1ccc(Nc2ncc(C(F)(F)F)c(NCc3nccnc3N(C)S(C)(=O)=O)n2)cc1 | cell-free assay | competition with immobilised ligand | 0.1 µM | 99
CN(CCCC(F)(F)F)c1nccc(-c2cnn3ncccc23)n1 | binding | – | 1 µM | 100
O=C(c1ccc(Nc2ncc(Cl)c(-c3ccc(Cl)s3)n2)cc1)N1CCC(N2CCCC2)CC1 | binding | competition with immobilised ligand | 1 µM | 84
FC(F)(F)Oc1cccc(-c2cnc3ccc(-c4ccncc4)nn23)c1 | cell-free assay | competition with immobilised ligand | 5 µM | 92
F[C@@H]1CCN(c2nccc(-c3cnn4ncccc34)n2)C1 | binding | – | 1 µM | 100
Cc1cnc(Nc2ccc(C(=O)N3CCC(N4CCCC4)CC3)cc2)nc1-c1cc2ccccc2s1 | binding | competition with immobilised ligand | 1 µM | 57
